Assay results as given in ChEMBL document CHEMBL4680371, “Design and Structure-Activity Relationship of a Potent Furin Inhibitor Derived from Influenza Hemagglutinin” (ACS Med Chem Lett, 2021).
Activity calls are given as the source filed them. No cut-off for these calls is given here. Where a SMILES comes first, the peptide text is derived from it.

What was measured:
Furin [1] = target: T1, Furin (Homo sapiens, UniProt P09958); test: Inhibition of recombinant soluble human furin using pyroGlu-Arg-Thr-Lys-Arg-methyl-coumaryl-7-amide as substrate measured after 1 hr
Outline: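 Soluble human recombinant furin was tested in a competitive kinetic assay. Ki is reported as the mean ± SD of at least two independent experiments.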

[2] = Half life in CD1 mouse plasma by LC-MS/MS analysis; type: ADME, cell-free; conditions: for half-life: CD1, mouse
Outline: (§1)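 Peptide incubated ex vivo in mouse plasma at 37 °C and sampled at several time points, using the ng/mL concentration range. Intact peptide quantified by high-resolution mass spectrometry and expressed as percentage remaining; t1/2 derived from the time course. Each time point run in triplicate; mean and mean ± SD reported.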

[3] = Stability of the compound in CD1 mouse plasma assessed as intact compound remaining measured after 2 mins by LC-MS/MS analysis; type: ADME, cell-free; conditions: read-out: Stabilty; outline: as §1
Furin [4] = target: T1, Furin; test: Potency index, ratio of CF1 Ki to test compound Ki for recombinant soluble human furin using pyroGlu-Arg-Thr-Lys-Arg-methyl-coumaryl-7-amide as substrate measured after 1 hr
[5] = target: T2, Proprotein convertase subtilisin/kexin type 6 (Homo sapiens) (UniProt P29122); test: Inhibition of recombinant soluble human PACE4 using pyroGlu-Arg-Thr-Lys-Arg-methyl-coumaryl-7-amide as substrate measured after 1 hr
T2 sequence (whole entry): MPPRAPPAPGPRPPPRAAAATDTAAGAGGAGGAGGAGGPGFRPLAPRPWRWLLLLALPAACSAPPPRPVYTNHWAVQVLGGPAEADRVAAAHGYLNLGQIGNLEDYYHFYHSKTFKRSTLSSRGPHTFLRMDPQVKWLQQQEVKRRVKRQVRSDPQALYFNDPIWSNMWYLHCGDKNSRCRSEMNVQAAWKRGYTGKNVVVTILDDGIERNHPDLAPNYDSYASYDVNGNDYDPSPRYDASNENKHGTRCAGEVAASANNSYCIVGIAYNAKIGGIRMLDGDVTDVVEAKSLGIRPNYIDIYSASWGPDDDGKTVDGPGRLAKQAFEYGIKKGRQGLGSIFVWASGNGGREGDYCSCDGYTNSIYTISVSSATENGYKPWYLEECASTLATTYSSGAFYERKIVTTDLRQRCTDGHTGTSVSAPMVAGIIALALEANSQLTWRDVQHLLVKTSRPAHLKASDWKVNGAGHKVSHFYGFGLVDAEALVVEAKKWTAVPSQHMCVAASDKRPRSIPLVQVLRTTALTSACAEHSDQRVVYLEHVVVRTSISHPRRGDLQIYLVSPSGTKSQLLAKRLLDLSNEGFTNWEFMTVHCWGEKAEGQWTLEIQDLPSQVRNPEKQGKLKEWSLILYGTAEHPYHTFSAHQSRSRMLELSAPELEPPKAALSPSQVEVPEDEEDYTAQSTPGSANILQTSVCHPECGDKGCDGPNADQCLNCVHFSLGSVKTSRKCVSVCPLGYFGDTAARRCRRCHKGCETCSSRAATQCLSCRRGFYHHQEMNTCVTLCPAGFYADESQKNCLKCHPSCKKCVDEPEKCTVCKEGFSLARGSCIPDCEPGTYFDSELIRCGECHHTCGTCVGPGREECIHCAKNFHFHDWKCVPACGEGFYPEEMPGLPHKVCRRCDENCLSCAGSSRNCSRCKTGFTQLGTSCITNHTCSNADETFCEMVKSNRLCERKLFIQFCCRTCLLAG

[6] = target: T3, Proprotein convertase subtilisin/kexin type 7 (Homo sapiens) (UniProt Q16549); test: Inhibition of recombinant soluble human PC7 using pyroGlu-Arg-Thr-Lys-Arg-methyl-coumaryl-7-amide as substrate measured after 1 hr
T3 sequence (whole entry): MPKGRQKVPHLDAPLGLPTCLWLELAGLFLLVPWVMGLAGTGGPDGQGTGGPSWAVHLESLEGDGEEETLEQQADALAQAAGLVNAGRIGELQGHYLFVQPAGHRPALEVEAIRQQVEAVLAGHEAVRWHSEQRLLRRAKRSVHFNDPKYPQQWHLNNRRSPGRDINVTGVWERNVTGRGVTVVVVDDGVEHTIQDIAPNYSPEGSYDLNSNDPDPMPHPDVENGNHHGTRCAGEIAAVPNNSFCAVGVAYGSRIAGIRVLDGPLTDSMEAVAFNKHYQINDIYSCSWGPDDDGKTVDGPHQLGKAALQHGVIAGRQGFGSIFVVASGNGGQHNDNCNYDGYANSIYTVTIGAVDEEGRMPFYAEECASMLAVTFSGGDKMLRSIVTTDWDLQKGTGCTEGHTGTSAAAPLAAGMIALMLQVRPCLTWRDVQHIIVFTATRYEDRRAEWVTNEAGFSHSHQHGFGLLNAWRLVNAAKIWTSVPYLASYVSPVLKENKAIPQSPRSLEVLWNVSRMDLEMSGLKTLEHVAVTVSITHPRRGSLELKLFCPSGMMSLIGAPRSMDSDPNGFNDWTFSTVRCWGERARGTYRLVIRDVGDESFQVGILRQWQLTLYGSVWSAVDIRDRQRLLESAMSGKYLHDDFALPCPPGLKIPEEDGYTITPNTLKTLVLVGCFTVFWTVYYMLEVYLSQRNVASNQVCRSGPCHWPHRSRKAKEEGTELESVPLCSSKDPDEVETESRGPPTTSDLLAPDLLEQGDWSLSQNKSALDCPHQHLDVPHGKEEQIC

[7] = target: Proprotein convertase subtilisin/kexin type 5 (Homo sapiens) (UniProt Q92824); test: Inhibition of recombinant soluble human PC5 using pyroGlu-Arg-Thr-Lys-Arg-methyl-coumaryl-7-amide as substrate measured after 1 hr
Sequence of Proprotein convertase subtilisin/kexin type 5 (Homo sapiens) (Q92824 whole entry): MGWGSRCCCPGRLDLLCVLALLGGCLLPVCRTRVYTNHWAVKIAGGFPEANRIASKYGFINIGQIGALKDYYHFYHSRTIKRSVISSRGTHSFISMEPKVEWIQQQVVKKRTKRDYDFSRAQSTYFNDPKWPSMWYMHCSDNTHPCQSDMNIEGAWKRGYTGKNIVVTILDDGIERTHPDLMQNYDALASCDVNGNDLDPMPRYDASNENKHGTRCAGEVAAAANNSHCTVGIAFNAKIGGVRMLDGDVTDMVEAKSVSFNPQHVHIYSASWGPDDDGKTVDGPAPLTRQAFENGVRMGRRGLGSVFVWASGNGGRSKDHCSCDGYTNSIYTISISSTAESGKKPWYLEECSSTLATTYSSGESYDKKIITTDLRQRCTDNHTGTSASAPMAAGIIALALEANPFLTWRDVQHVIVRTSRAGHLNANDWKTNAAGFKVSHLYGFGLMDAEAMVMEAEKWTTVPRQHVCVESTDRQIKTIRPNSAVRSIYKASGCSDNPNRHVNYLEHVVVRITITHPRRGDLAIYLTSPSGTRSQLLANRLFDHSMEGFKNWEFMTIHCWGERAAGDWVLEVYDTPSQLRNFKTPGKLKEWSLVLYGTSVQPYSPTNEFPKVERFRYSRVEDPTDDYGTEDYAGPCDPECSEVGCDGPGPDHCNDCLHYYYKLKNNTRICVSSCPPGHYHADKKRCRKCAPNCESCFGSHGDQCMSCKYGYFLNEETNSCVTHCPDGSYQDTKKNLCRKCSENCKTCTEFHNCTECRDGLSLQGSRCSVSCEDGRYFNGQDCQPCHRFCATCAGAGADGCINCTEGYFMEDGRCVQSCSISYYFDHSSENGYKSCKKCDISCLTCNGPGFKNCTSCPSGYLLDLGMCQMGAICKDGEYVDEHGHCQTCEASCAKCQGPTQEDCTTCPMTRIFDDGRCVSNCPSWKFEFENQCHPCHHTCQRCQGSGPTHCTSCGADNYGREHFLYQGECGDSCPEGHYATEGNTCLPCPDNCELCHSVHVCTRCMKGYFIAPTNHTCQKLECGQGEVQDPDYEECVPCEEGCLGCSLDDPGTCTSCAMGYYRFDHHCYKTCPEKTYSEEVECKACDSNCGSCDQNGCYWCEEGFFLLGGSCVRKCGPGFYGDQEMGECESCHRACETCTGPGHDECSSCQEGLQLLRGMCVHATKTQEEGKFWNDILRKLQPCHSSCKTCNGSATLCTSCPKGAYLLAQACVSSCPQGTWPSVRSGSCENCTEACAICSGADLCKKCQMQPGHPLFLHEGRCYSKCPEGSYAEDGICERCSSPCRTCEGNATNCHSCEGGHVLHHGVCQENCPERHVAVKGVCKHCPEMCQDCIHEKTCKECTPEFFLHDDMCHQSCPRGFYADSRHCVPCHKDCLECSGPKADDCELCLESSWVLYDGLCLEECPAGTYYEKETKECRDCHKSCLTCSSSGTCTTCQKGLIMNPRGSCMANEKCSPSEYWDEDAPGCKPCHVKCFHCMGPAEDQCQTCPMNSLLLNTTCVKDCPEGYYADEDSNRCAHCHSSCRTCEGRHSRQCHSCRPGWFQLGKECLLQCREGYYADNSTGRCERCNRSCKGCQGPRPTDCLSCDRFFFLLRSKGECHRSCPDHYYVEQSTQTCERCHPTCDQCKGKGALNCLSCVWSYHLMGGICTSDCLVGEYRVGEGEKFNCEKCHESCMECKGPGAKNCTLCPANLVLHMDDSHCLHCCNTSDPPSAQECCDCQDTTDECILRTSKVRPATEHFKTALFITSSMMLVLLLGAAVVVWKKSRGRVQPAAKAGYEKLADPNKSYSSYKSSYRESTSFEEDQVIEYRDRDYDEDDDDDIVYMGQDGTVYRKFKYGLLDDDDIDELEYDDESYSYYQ

T1 sequence (P09958 whole entry): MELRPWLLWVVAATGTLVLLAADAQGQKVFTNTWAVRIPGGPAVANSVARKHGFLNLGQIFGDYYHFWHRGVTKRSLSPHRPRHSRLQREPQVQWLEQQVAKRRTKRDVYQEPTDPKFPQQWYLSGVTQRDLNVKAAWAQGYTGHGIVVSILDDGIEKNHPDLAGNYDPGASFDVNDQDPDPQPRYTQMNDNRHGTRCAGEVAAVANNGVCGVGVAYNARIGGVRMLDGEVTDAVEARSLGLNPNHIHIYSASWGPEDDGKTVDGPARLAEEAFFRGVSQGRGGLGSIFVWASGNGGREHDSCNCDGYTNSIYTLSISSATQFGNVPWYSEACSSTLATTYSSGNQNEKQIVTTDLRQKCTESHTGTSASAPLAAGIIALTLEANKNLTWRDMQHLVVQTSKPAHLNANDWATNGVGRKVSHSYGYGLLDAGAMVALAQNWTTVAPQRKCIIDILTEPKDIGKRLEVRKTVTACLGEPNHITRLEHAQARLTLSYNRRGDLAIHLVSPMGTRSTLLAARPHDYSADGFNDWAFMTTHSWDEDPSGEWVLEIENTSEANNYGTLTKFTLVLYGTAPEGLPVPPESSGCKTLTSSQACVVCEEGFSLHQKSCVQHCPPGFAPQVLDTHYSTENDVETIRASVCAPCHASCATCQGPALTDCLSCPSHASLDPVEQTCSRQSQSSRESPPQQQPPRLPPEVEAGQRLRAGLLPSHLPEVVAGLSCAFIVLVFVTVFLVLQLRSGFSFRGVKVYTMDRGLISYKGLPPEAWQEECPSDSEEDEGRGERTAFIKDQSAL

SMILES | Ki (Furin [1]) [nM] | half-life [2] [s] | remaining at 2 min [3] [%] | Ratio Ki (Furin [4]) | inhibition [5] | inhibition [6] | inhibition [7] | t1/2 ([2]; mouse) [s]
CC[C@H](NC(=O)[C@H](CCCNC(=N)N)NC(=O)[C@H](C)NC(=O)[C@H]1CCCN1C(C)=O)C(=O)N[C@@H](CCCNC(=N)N)C(=O)N[C@@H](CCCCN)C(=O)N[C@@H](CCCCN)C(=O)N[C@@H](CCCNC(=N)N)C(=O)N[C@H](C(N)=O)[C@@H](C)O | 11 | 66.6 | 25 | – | – | – | – | –
CC(=O)N[C@@H](CCCNC(=N)N)C(=O)N[C@@H](C)C(=O)N[C@@H](CCCNC(=N)N)C(=O)N[C@@H](CCCCN)C(=O)N[C@@H](CCCNC(=N)N)C(=O)N[C@@H](CCCCN)C(=O)N[C@@H](CCCCN)C(=O)N[C@@H](CCCNC(=N)N)C(=O)N[C@H](C(N)=O)[C@@H](C)O | 7 | – | – | 2 | – | – | – | –
CC(=O)N[C@@H](CCCNC(=N)N)C(=O)N[C@@H](C)C(=O)N[C@@H](CCCNC(=N)N)C(=O)N[C@@H](CC(N)=O)C(=O)N[C@@H](CCCNC(=N)N)C(=O)N[C@@H](CCCCN)C(=O)N[C@@H](CCCCN)C(=O)N[C@@H](CCCNC(=N)N)C(=O)N[C@H](C(N)=O)[C@@H](C)O | 18 | – | – | – | Active | inactive | Active | –
CC[C@H](C)[C@H](NC(=O)[C@H](CCCNC(=N)N)NC(=O)[C@H](C)NC(=O)[C@@H]1CCCN1C(C)=O)C(=O)N[C@@H](CCCNC(=N)N)C(=O)N[C@@H](CCCCN)C(=O)N[C@@H](CCCCN)C(=O)N[C@@H](CCCNC(=N)N)C(=O)N[C@H](C(N)=O)[C@@H](C)O (Ac-PARIRKKRT-NH2) | 8 | 44.4 | 15 | – | – | – | – | –
CC(=O)N[C@@H](CCCNC(=N)N)C(=O)N[C@@H](C)C(=O)N[C@@H](CCCNC(=N)N)C(=O)N[C@H](C(=O)N[C@@H](CCCNC(=N)N)C(=O)N[C@@H](CCCCN)C(=O)N[C@@H](CCCCN)C(=O)N[C@@H](CCCNC(=N)N)C(=O)N[C@H](C(N)=O)[C@@H](C)O)C(C)C | 7 | – | – | 2 | – | – | – | –
CC(=O)N[C@@H](CCCNC(=N)N)C(=O)N[C@@H](C)C(=O)N[C@@H](CCCNC(=N)N)C(=O)N[C@@H](Cc1ccccc1)C(=O)N[C@@H](CCCNC(=N)N)C(=O)N[C@@H](CCCCN)C(=O)N[C@@H](CCCCN)C(=O)N[C@@H](CCCNC(=N)N)C(=O)N[C@H](C(N)=O)[C@@H](C)O | 21 | 19.2 | – | – | Active | inactive | Active | –
CC[C@H](C)[C@H](NC(=O)[C@H](CCCNC(=N)N)NC(=O)[C@H](C)NC(=O)[C@H](CCCNC(=N)N)NC(C)=O)C(=O)N[C@@H](CCCNC(=N)N)C(=O)N[C@@H](CCCCN)C(=O)N[C@@H](CCCCN)C(=O)N[C@@H](CCCNC(=N)N)C(=O)N[C@H](C(N)=O)[C@@H](C)O | 6 | – | – | 2 | Active | inactive | Active | –
CC(=O)N[C@@H](CCCNC(=N)N)C(=O)N[C@@H](C)C(=O)N[C@@H](CCCNC(=N)N)C(=O)N[C@@H](CCCNC(=N)N)C(=O)N[C@@H](CCCNC(=N)N)C(=O)N[C@@H](CCCCN)C(=O)N[C@@H](CCCCN)C(=O)N[C@@H](CCCNC(=N)N)C(=O)N[C@H](C(N)=O)[C@@H](C)O | 15 | – | – | – | Active | inactive | Active | 212
